Test results as given in ChEMBL document CHEMBL1144825, “A different molecular mechanism underlying antimicrobial and hemolytic actions of temporins A and L” (J Med Chem, 2008).

How the values were obtained:
Staphylococcus aureus [1] = assay: Antimicrobial activity against Staphylococcus aureus ATCC 25923 after 18 to 20 hrs by micro-broth dilution method; format: functional
Procedure, shortened: (§1)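 Microbroth dilution per NCCLS (2001): midlog-phase bacteria at 2 × 10^6 CFU/mL in Mueller-Hinton medium mixed 1:1 with MH broth containing peptide in serial 2-fold dilutions (20% ethanol), range 0.75-24 µM. Incubated 18–20 h at 37 °C; growth read as absorbance at 600 nm. MIC taken as the lowest peptide concentration giving 100% growth inhibition.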

Saccharomyces = assay: Antimicrobial activity against Saccharomyces pombe after 18 to 20 hrs by micro-broth dilution method; format: functional
Procedure, shortened: (§2)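 Yeasts tested by NCCLS (2001) microbroth dilution in Winge medium: cells mixed 1:1 with medium containing peptide in serial 2-fold dilutions (20% ethanol), range 0.75-24 µM. Incubated 18–20 h at 30 °C; absorbance read at 600 nm. MIC defined as the peptide concentration giving 100% growth inhibition.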

[2] = Toxicity assessed as hemolytic activity in human erythrocytes at 3 uM after 30 mins; format: cell-based, Erythrocyte; settings: read-out: Activity
Procedure, shortened: (§3)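 Human erythrocyte suspension in 0.9% (w/v) NaCl incubated 30 min at 37 °C with gentle mixing alongside serial 2-fold peptide dilutions (peptide dissolved in 20% ethanol). After centrifugation, supernatant absorbance read at 415 nm. Complete lysis reference obtained by suspending erythrocytes in distilled water.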

Pseudomonas syringae = assay: Antimicrobial activity against Pseudomonas syringae pv tabaci after 18 to 20 hrs by micro-broth dilution method; format: functional; procedure, shortened: as §1
Escherichia coli = assay: Antimicrobial activity against Escherichia coli D21 after 18 to 20 hrs by micro-broth dilution method; format: functional; procedure, shortened: as §1
[3] = test system: Yersinia pseudotuberculosis; assay: Antimicrobial activity against Yersinia pseudotuberculosis YP3 after 18 to 20 hrs by micro-broth dilution method; format: functional
Procedure, shortened: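 Microbroth dilution per NCCLS (2001). Mid-log bacteria at 2 × 10^6 CFU/mL in Mueller-Hinton broth are mixed 1:1 with MH broth holding serial 2-fold peptide dilutions in 20% ethanol, range 0.75-24 µM. Plates are incubated 18–20 h at 37 °C and growth is read as A600. MIC is the lowest concentration giving 100% growth inhibition.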

[4] = Antimicrobial activity against […] faecalis ATCC 29212 after 18 to 20 hrs by microbroth dilution method; format: functional; procedure, shortened: as §1
[5] = test system: Staphylococcus epidermidis; assay: Antimicrobial activity against Staphylococcus epidermidis ATCC 12228 after 18 to 20 hrs by micro-broth dilution method; format: functional; procedure, shortened: as §1
Saccharomyces cerevisiae = assay: Antimicrobial activity against Saccharomyces cerevisiae after 18 to 20 hrs by micro-broth dilution method; format: functional; procedure, shortened: as §2
[6] = Toxicity assessed as hemolytic activity in human erythrocytes at 12 uM after 30 mins; format: cell-based, Erythrocyte; settings: read-out: Activity; procedure, shortened: as §3
Staphylococcus capitis = assay: Antimicrobial activity against Staphylococcus capitis after 18 to 20 hrs by micro-broth dilution method; format: functional; procedure, shortened: as §1
Staphylococcus aureus [7] = assay: Antimicrobial activity against Staphylococcus aureus Cowan 1 after 18 to 20 hrs by micro-broth dilution method; format: functional; procedure, shortened: as §1
Candida albicans = assay: Antimicrobial activity against Candida albicans ATCC 10231 after 18 to 20 hrs by micro-broth dilution method; format: functional; procedure, shortened: as §2
Streptococcus pyogenes = assay: Antimicrobial activity against Streptococcus pyrogenes ATCC 21547 after 18 to 20 hrs by micro-broth dilution method; format: functional; procedure, shortened: as §1
[8] = Toxicity assessed as hemolytic activity in human erythrocytes at 6 uM after 30 mins; format: cell-based, Erythrocyte; settings: read-out: Activity; procedure, shortened: as §3
Priestia megaterium = assay: Antimicrobial activity against Bacillus megaterium Bm11 after 18 to 20 hrs by micro-broth dilution method; format: functional; procedure, shortened: as §1
Pseudomonas aeruginosa = assay: Antimicrobial activity against Pseudomonas aeruginosa ATCC 15692 after 18 to 20 hrs by microbroth dilution method; format: functional; procedure, shortened: as §1
[9] = Toxicity assessed as hemolytic activity in human erythrocytes at 24 uM after 30 mins; format: cell-based, Erythrocyte; settings: read-out: Activity; procedure, shortened: as §3

Substance | MIC (Staphylococcus aureus [1]) [µM] | MIC (Saccharomyces) [µM] | hemolysis at 0.5 h, 3 µM [2] [%] | MIC (Pseudomonas syringae) [µM] | MIC (Escherichia coli) [µM] | MIC [3] [µM] | MIC [4] [µM] | MIC [5] [µM] | MIC (Saccharomyces cerevisiae) [µM] | hemolysis at 0.5 h, 12 µM [6] [%] | MIC (Staphylococcus capitis) [µM] | MIC (Staphylococcus aureus [7]) [µM] | MIC (Candida albicans) [µM] | MIC (Streptococcus pyogenes) [µM] | hemolysis at 0.5 h, 6 µM [8] [%] | MIC (Priestia megaterium) [µM] | MIC (Pseudomonas aeruginosa) [µM] | hemolysis at 0.5 h, 24 µM [9] [%]
H-FVQWFSKFLGRIL-NH2 [TEMPORIN L] | 3 | 6 | 13 | 6 | 12 | 3 | 6 | 3 | 6 | 92 | 1.5 | 3 | 12 | 6 | 48 | 1.5 | 24 | 94
H-FLQLIGRVLSGIL-NH2 [GLN-TA, TEMPORIN A] | 1.5 | 3 | 9 | > 24 | > 24 | 6 | 6 | 1.5 | 6 | 70 | 1.5 | 1.5 | 6 | 6 | 18 | 0.75 | > 24 | 92
H-FLPLIGRVLSGIL-NH2 [TEMPORIN A] | 3 | 3 | 3 | > 24 | > 24 | 12 | 12 | 3 | 6 | 6 | 1.5 | 1.5 | 12 | 12 | 4.5 | 1.5 | > 24 | 28
H-FVPWFSKFLGRIL-NH2 | 3 | 3 | 6 | 6 | 12 | 3 | 6 | 1.5 | 6 | 42 | 1.5 | 1.5 | 6 | 6 | 10 | 1.5 | 24 | 92
